# Measurements published in ChEMBL document CHEMBL3352597, “Heck products of parthenolide and melampomagnolide-B as anticancer modulators that modify cell cycle progression” (Eur J Med Chem, 2014).
# Calls of active or inactive are those of the source. The rule behind the calls is not given here.
# Key:
# Assay type in all cases: functional
# 786-0 = test: Anticancer activity against human 786-0 cells
# Procedure, shortened: (§1)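 NCI 60 human cancer cell line panel, multiple-dose testing at five concentrations (10^-4, 10^-5, 10^-6, 10^-7 and 10^-8 M). Dose-response curves plot cytotoxic effect against log10 of drug concentration for each cell line. GI50 is the molar concentration giving 50% growth inhibition; LC50 is the concentration killing 50% of cells.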
# A498 = test: Anticancer activity against human A498 cells; procedure, shortened: as §1
# SR = test: Anticancer activity against human SR cells
# Procedure, shortened: (§2)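 NCI 60 human tumour cell line screen. A single-concentration pre-screen was run at 10^-5 M. Compounds selected from it were then tested at five concentrations, 10^-4 to 10^-8 M. Dose-response curves plotted cytotoxic effect against log10 of the drug concentration for each cell line. GI50 is the molar concentration giving 50% growth inhibition, and LC50 the concentration killing 50% of cells.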
# NCI-H522 = test: Anticancer activity against human NCI-H522 cells; procedure, shortened: as §1
# HCC 2998 = test: Anticancer activity against human HCC2998 cells; procedure, shortened: as §1
# HT-29 = test: Anticancer activity against human HT-29 cells; procedure, shortened: as §1
# [1] = Anticancer activity against human MOLT4 cells; procedure, shortened: as §1
# [2] = Anticancer activity against human HCT15 cells; procedure, shortened: as §1
# ACHN = test: Anticancer activity against human ACHN cells; procedure, shortened: as §1
# MDA-MB-468 = test: Anticancer activity against human MDA-MB-468 cells; procedure, shortened: as §1
# MDA-MB-435 = test: Anticancer activity against human MDA-MB-435 cells; procedure, shortened: as §1
# [3] = Anticancer activity against human OVCAR3 cells; procedure, shortened: as §1
# [4] = Anticancer activity against human UACC257 cells; procedure, shortened: as §2
# K562 = test: Anticancer activity against human K562 cells; procedure, shortened: as §1
# [5] = Anticancer activity against human RPMI8226 cells; procedure, shortened: as §1
# A549 = test: Anticancer activity against human A549 cells; procedure, shortened: as §1
# KM12 = test: Anticancer activity against human KM12 cells; procedure, shortened: as §1
# U-251 = test: Anticancer activity against human U251 cells; procedure, shortened: as §2
# IGROV-1 = test: Anticancer activity against human IGROV1 cells; procedure, shortened: as §1
# [6] = Anticancer activity against human LOXIMVI cells; settings: LOX IMVI; procedure, shortened: as §1
# SK-MEL-28 = test: Anticancer activity against human SK-MEL-28 cells; procedure, shortened: as §1
# SW-620 = test: Anticancer activity against human SW620 cells; procedure, shortened: as §2
# [7] = Anticancer activity against human SKOV3 cells; procedure, shortened: as §1
# RXF 393 = test: Anticancer activity against human RXF393 cells; procedure, shortened: as §1
# [8] = Anticancer activity against human UO31 cells; procedure, shortened: as §2
# [9] = Anticancer activity against human BT549 cells; procedure, shortened: as §1
# SNB-19 = test: Anticancer activity against human SNB19 cells; procedure, shortened: as §1
# TK-10 = test: Anticancer activity against human TK10 cells; procedure, shortened: as §2
# NCI-H460 = test: Anticancer activity against human NCI-H460 cells; procedure, shortened: as §1
# [10] = Anticancer activity against human HCT116 cells; procedure, shortened: as §1
# SK-MEL-5 = test: Anticancer activity against human SK-MEL-5 cells; procedure, shortened: as §1
# SF-268 = test: Anticancer activity against human SF268 cells; procedure, shortened: as §1
# NCI-H23 = test: Anticancer activity against human NCI-H23 cells; procedure, shortened: as §1
# [11] = Anticancer activity against human OVCAR4 cells; procedure, shortened: as §1
# [12] = Anticancer activity against human OVCAR5 cells; procedure, shortened: as §1
# SN12C = test: Anticancer activity against human SN12C cells; procedure, shortened: as §1
# T47D = test: Anticancer activity against human T47D cells; procedure, shortened: as §2
# DU-145 = test: Anticancer activity against human DU145 cells after 48 hrs; settings: DU-145, 48 h; procedure, shortened: as §1
# NCI-H322M = test: Anticancer activity against human NCI-H322M cells after 48 hrs; procedure, shortened: as §1
# [13] = Anticancer activity against human Hs 578T cells; procedure, shortened: as §1
# SNB-75 = test: Anticancer activity against human SNB75 cells; procedure, shortened: as §2
# M14 = test: Anticancer activity against human M14 cells; procedure, shortened: as §1
# NCI-H226 = test: Anticancer activity against human NCI-H226 cells; procedure, shortened: as §1
# [14] = Anticancer activity against human SF539 cells; procedure, shortened: as §1
# [15] = Anticancer activity against human COLO205 cells; procedure, shortened: as §1
# HOP-62 = test: Anticancer activity against human HOP62 cells; procedure, shortened: as §1
# MCF7 = test: Anticancer activity against human MCF7 cells; procedure, shortened: as §1
# HL-60(TB) = test: Anticancer activity against human HL-60(TB) cells; procedure, shortened: as §1
# Malme-3M = test: Anticancer activity against human MALME-3M cells; procedure, shortened: as §1
# [16] = Anticancer activity against human SF295 cells; procedure, shortened: as §1
# [17] = Anticancer activity against human OVCAR8 cells; procedure, shortened: as §1
# [18] = Anticancer activity against human NCI-ADR-RES cells; procedure, shortened: as §1
# CAKI-1 = test: Anticancer activity against human CAKI-1 cells; procedure, shortened: as §1
# MDA-MB-231 = test: Anticancer activity against human MDA-MB-231 cells; procedure, shortened: as §1
# UACC-62 = test: Anticancer activity against human UACC62 cells; procedure, shortened: as §2
# [19] = Anticancer activity against human PC3 cells; procedure, shortened: as §1
# CCRF-CEM = test: Anticancer activity against human CCRF-CEM cells; procedure, shortened: as §1
# SK-MEL-2 = test: Anticancer activity against human SK-MEL-2 cells; procedure, shortened: as §1
# [20] = read-out: LC50 (the source's name)
compound,measurement,setting,value
C/C1=C\CC[C@@]2(C)O[C@@H]2[C@H]2OC(=O)C(Cn3ccnc3I)[C@@H]2CC1 (stereo partly specified),GI50,786-0,14.3 µM
same,CC50,786-0; [20],53 µM
same,GI50,A498,45.2 µM
same,CC50,A498; [20],> 100 µM
same,GI50,SR,13.6 µM
same,CC50,SR; [20],> 100 µM
same,GI50,NCI-H522,1.71 µM
same,CC50,NCI-H522; [20],6.34 µM
same,GI50,HCC 2998,inactive
same,LC50,HCC 2998,inactive
same,GI50,HT-29,17.6 µM
same,CC50,HT-29; [20],61.5 µM
same,GI50,[1]; MOLT-4,19.6 µM
same,CC50,"[1]; MOLT-4, read-out: LC50 (the source's name)",97.9 µM
same,GI50,[2]; HCT-15,10.7 µM
same,CC50,"[2]; HCT-15, read-out: LC50 (the source's name)",55.6 µM
same,GI50,ACHN,10.5 µM
same,CC50,ACHN; [20],47.4 µM
same,GI50,MDA-MB-468,11.1 µM
same,LC50 (concentration killing 50% of cells),MDA-MB-468,60.4 µM
same,GI50,MDA-MB-435,13.8 µM
same,CC50,MDA-MB-435; [20],59.5 µM
same,GI50,[3]; OVCAR-3,6.85 µM
same,CC50,"[3]; OVCAR-3, read-out: LC50 (the source's name)",50.8 µM
same,GI50,[4]; UACC-257,12 µM
same,CC50,"[4]; UACC-257, read-out: LC50 (the source's name)",53.9 µM
same,GI50,K562,7.36 µM
same,CC50,K562; [20],90 µM
same,GI50,[5]; RPMI-8226,17 µM
same,CC50,"[5]; RPMI-8226, read-out: LC50 (the source's name)",> 100 µM
same,GI50,A549,19.8 µM
same,CC50,A549; [20],> 100 µM
same,GI50,KM12,43.2 µM
same,CC50,KM12; [20],> 100 µM
same,GI50,U-251,36.7 µM
same,CC50,U-251; [20],> 100 µM
same,GI50,IGROV-1,20 µM
same,CC50,IGROV-1; [20],75.6 µM
same,GI50,[6],14.9 µM
same,CC50,[6]; [20],60.9 µM
same,GI50,SK-MEL-28,16.1 µM
same,CC50,SK-MEL-28; [20],73 µM
same,GI50,SW-620,11.4 µM
same,CC50,SW-620; [20],62.8 µM
same,GI50,[7]; SK-OV-3,47.3 µM
same,CC50,"[7]; SK-OV-3, read-out: LC50 (the source's name)",> 100 µM
same,GI50,RXF 393,inactive
same,LC50,RXF 393,inactive
same,GI50,[8]; UO-31,10.8 µM
same,CC50,"[8]; UO-31, read-out: LC50 (the source's name)",50 µM
same,GI50,[9]; BT-549,15.9 µM
same,CC50,"[9]; BT-549, read-out: LC50 (the source's name)",55.3 µM
same,GI50,SNB-19,> 100 µM
same,CC50,SNB-19; [20],> 100 µM
same,GI50,TK-10,inactive
same,LC50,TK-10,inactive
same,GI50,NCI-H460,30.1 µM
same,CC50,NCI-H460; [20],> 100 µM
same,GI50,[10]; HCT-116,11.8 µM
same,CC50,"[10]; HCT-116, read-out: LC50 (the source's name)",49 µM
same,GI50,SK-MEL-5,18.5 µM
same,LC50,SK-MEL-5,95.6 µM
same,GI50,SF-268,23 µM
same,CC50,SF-268; [20],> 100 µM
same,GI50,NCI-H23,23.7 µM
same,CC50,NCI-H23; [20],> 100 µM
same,GI50,[11]; OVCAR-4,13.2 µM
same,CC50,"[11]; OVCAR-4, read-out: LC50 (the source's name)",60 µM
same,GI50,[12]; OVCAR-5,13.7 µM
same,CC50,"[12]; OVCAR-5, read-out: LC50 (the source's name)",52.5 µM
same,GI50,SN12C,17.7 µM
same,CC50,SN12C; [20],84.1 µM
same,GI50,T47D,9.88 µM
same,CC50,T47D; [20],54.3 µM
same,GI50,DU-145,18.8 µM
same,CC50,DU-145; [20],68.3 µM
same,GI50,NCI-H322M,61.3 µM
same,CC50,NCI-H322M; [20],> 100 µM
same,GI50,[13],21.3 µM
same,CC50,[13]; [20],> 100 µM
same,GI50,SNB-75,19.3 µM
same,CC50,SNB-75; [20],> 100 µM
same,GI50,M14,16.5 µM
same,CC50,M14; [20],65.6 µM
same,GI50,NCI-H226,15.4 µM
same,CC50,NCI-H226; [20],62.3 µM
same,GI50,[14]; SF-539,16.7 µM
same,CC50,"[14]; SF-539, read-out: LC50 (the source's name)",60.8 µM
same,GI50,[15]; COLO 205,14.5 µM
same,CC50,"[15]; COLO 205, read-out: LC50 (the source's name)",58.8 µM
same,GI50,HOP-62,47.4 µM
same,CC50,HOP-62; [20],> 100 µM
same,GI50,MCF7,9.79 µM
same,CC50,MCF7; [20],> 100 µM
same,GI50,HL-60(TB),6.9 µM
same,CC50,HL-60(TB); [20],77.5 µM
same,GI50,Malme-3M,10.9 µM
same,CC50,Malme-3M; [20],62.7 µM
same,GI50,[16]; SF-295,32.1 µM
same,CC50,"[16]; SF-295, read-out: LC50 (the source's name)",> 100 µM
same,GI50,[17]; OVCAR-8,16.6 µM
same,CC50,"[17]; OVCAR-8, read-out: LC50 (the source's name)",59.9 µM
same,GI50,[18],31.2 µM
same,CC50,[18]; [20],> 100 µM
same,GI50,CAKI-1,6.61 µM
same,CC50,CAKI-1; [20],49.5 µM
same,GI50,MDA-MB-231,16.4 µM
same,LC50 (concentration killing 50% of cells),MDA-MB-231,59.6 µM
same,GI50,UACC-62,inactive
same,LC50,UACC-62,inactive
same,GI50,[19]; PC-3,23.1 µM
same,CC50,"[19]; PC-3, read-out: LC50 (the source's name)",100 µM
same,GI50,CCRF-CEM,6.13 µM
same,CC50,CCRF-CEM; [20],79.6 µM
same,GI50,SK-MEL-2,18.6 µM
same,CC50,SK-MEL-2; [20],66.1 µM
